Here are results for three substances from paper PMC5474437 (EBioMedicine, 2017).

In general, Kd refers to the constant that tells how readily two partners part at equilibrium. A higher Kd goes with lower affinity.

The target in series [1] is human neutrophil peptide 1 (human). As to the kind of experiment: SPR.
Series [2] has as its system hepatocytes of C57BL/6 wild-type mice. As to the kind of experiment: Liver perfusion, Dil-LDL uptake in hepatocytes, wild-type mice. Conditions: Dil-LDL 50 μg/ml with HNP1 10 μg/ml, 20 min, 2 ml/min, normocholesterolemic WT mice, flow cytometry, n = 3 per group. In kind it is in vivo, mouse. In outline:
(§1)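 Anaesthetised mice underwent laparotomy with double-ligated vena cava. Portal vein cannulated; liver perfused 20 min at 2 ml/min with DiI-labelled human LDL (50 μg/ml) preincubated with 10 μg/ml peptide in PBS, or PBS alone. Liver minced, filtered (100 μm), spun 500 g 5 min, then 36% Percoll-HBSS 800 g 20 min. Top-phase hepatocytes analysed by flow cytometry as fold over background fluorescence; n = 3 per group, Mann-Whitney test.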
On the technique in general: A flow cytometer gives signals particle by particle.

The test system of series [3] is plasma cholesterol / lipoproteins of hypercholesterolemic mice. As to the kind of experiment: Precipitation of lipid-bound HNP1 from plasma with anti-HNP1 magnetic beads. The class given is binding, mouse. Conditions: dot blot of precipitate. The method, boiled down: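 Anti-HNP monoclonal antibody (100 μg) coupled overnight at room temperature to 3.3 × 108 magnetic beads in 1 M ammonium sulfate. Washed beads, at 2 × 109 beads/ml, added to 50 μl plasma from hypercholesterolemic mice incubated with the peptide, then rotated overnight at room temperature. Beads removed; precipitated samples spotted on nitrocellulose and probed by chemiluminescent dot blot with apolipoprotein antibodies.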

For the next series, the system named is mice expressing HNP1. Conditions: ref Abu-Fanne et al., 2016, cited from earlier work.
Series [4] is described as follows: Plasma HNP1 levels in HNP1-transgenic mice, dot blot. In kind it is in vivo, mouse. Conditions: Apoe−/− HNP1tg/tg mice, high-fat diet 4 weeks, dot blot against recombinant HNP1. In outline:
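Plasma from female HNP1-transgenic Apoe−/− mice after 4 weeks high-fat diet was spotted onto nitrocellulose and blocked in 1% non-fat milk/PBS (0.5–1.0 h, RT). Blots were probed overnight at 4 °C with anti-HNP1 (1:5000), washed in PBS/0.05% Tween 20, then given HRP secondary (1:5000, 1 h, RT) and 3 × 15 min washes. ECL chemiluminescence was the read-out.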

Series [5] concerns plasma lipoprotein fractions (VLDL, LDL, HDL). As to the kind of experiment: Dot blot of lipoprotein fractions of HNP1-treated mice. Conditions: HNP1 10 μg i.v., plasma after 24 h. In kind it is binding, mouse. In outline: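 Apoe−/− mice on high-fat diet received 10 μg i.v.; plasma collected after 24 h, pooled (10 animals per group, 0.25 ml) and fractionated by FPLC gel filtration on two Superose 6 columns in series. Fractions spotted on nitrocellulose, blocked in 1% milk/PBS (0.5–1.0 h, RT), probed overnight at 4 °C with anti-HNP1, ApoA, ApoB or ApoC3 (1:5000), HRP secondary 1:5000 (1 h, RT), ECL chemiluminescence.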

The test system of the next series is Apoe−/− mice. As to the kind of experiment: Plasma lipids after repeated HNP1 treatment. The following applies: 10 μg every other day i.v., 4 weeks, n = 8–11 per group. The class given is in vivo, mouse. The method, boiled down: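 Female Apoe−/− mice on high-fat diet (21% fat, 0.15% cholesterol) for 8 weeks received peptide (10 μg i.v., every other day) or PBS i.v. over the last 4 weeks. Plasma triglycerides were measured enzymatically with a kit. Blood leukocytes were counted by flow cytometry after red cell lysis, using CD115/CD11b/CD45/Gr1 staining and counting beads. n = 8–11 per group; one-way ANOVA with Bonferroni test.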

For series [6], the system named is Apoe−/− HNP1tg/tg mice. The series is described as follows: Blood cell counts by flow cytometry, HNP1-transgenic mice. The class given is in vivo, mouse. The following applies: transgenic HNP1 expression, vs Apoe−/−, high-fat diet 4 weeks, n = 10. In outline: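 Female Apoe−/− HNP1tg/tg mice and Apoe−/− littermates (C57Bl/6 background, ≥10 backcross generations) fed high-fat diet (21% fat, 0.15% cholesterol) for 4 weeks. Blood red cells were lysed (150 mM NH4Cl, 10 mM KHCO3, 0.1 mM diNaEDTA, pH 7.4) and HBSS-washed. Cells were stained for CD115, CD11b, CD45 and Gr1 and analysed by flow cytometry; absolute counts came from counting beads.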

A further series relates to liver of Ldlr−/− mice. The series is described as follows: Liver perfusion, Dil-LDL uptake, Ldlr−/− mice. In kind it is in vivo, mouse. Conditions: Dil-LDL 50 μg/ml with HNP1 10 μg/ml, 20 min, 2 ml/min, n = 3 per group. The method, boiled down: as §1
For series [7], the system named is Apoe−/− HNP1tg/tg mice on high-fat diet. The series is described as follows: Atherosclerotic lesions in aortic root, HNP1-transgenic Apoe−/− mice. Conditions: transgenic HNP1 expression, high-fat diet 4 weeks, Ly6G staining, n=10. In kind it is in vivo, mouse. In outline:
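Female Apoe−/− HNP1tg/tg mice (C57Bl/6 background, backcrossed ≥10 generations) fed high-fat diet (21% fat, 0.15% cholesterol) for 4 weeks. Frozen aortic root sections stained with anti-Ly6G (1A8, 1:100), then secondary antibody 30 min at room temperature, with DAPI nuclear counterstain. Images analysed by fluorescence microscopy.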

For another series, the system named is HepG2 cells. The series is described as follows: Lipid. The class given is cell-based, human. The method, boiled down:
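HepG2 cells were grown in DMEM with 10% heat-inactivated FCS at 37 °C, 5% CO2. Human LDL (50 μg/ml) was pre-incubated 30 min at 37 °C with peptide (1 μg/ml) or PBS vehicle. Cells were then exposed to LDL for 2 h. Oil Red O staining followed, and the eluted dye gave relative lipid content.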

In the next series the test system is Lp(a). The following applies: ref Bdeir et al., 1999; cited from earlier work.
The test system of series [8] is Apoe−/− HNP1tg/tg mice. As to the kind of experiment: Plasma lipids and FPLC lipoprotein fractions, HNP1-transgenic mice. In kind it is in vivo, mouse. The following applies: transgenic HNP1 expression. In outline: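 Female Apoe−/− HNP1tg/tg mice and Apoe−/− littermates were fed high-fat diet (21% fat, 0.15% cholesterol) for 4 weeks. Plasma was stored at −80 °C and triglycerides were measured enzymatically with a kit. For lipoprotein profiles, plasma from 10 animals per group was pooled (0.25 ml) and FPLC gel-filtered on two Superose 6 columns in series.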

In series [1], “human ApoB (from UniProt P04114 28-4563) (natural protein)” showed a Kd of 2.45 nM. This lies in the single-digit nanomolar range.

“human ApoC3 (from UniProt P02656 21-99) (natural protein)” had a Kd in series [1] of 0.0358 nM. This Kd lies about 68-fold lower than the previous one.

For human neutrophil peptide 1 [HNP1], in [2], the “LDL uptake in hepatocytes (portal vein perfusion)” value is given as “vast increase of LDL uptake in hepatocytes”. For the same substance, the “Apolipoproteins in anti-HNP1 precipitate” value in series [3] is “precipitate stained positive for ApoB and ApoC3”. In addition, the “Total cholesterol and LDL plasma levels in mice expressing HNP1” value in the series with mice expressing HNP1 (normocholesterolemic) was “total cholesterol levels as well as LDL plasma levels were reduced in mice expressing HNP1”. In addition, the “Lipid deposits in mice with transgenic HNP1 expression” value with mice expressing HNP1 (prolonged periods of high fat diet feeding) is given as “facilitated the development of very small lipid deposits”. In [4], the “Plasma HNP1 levels” value lay in the range of 0.5 to 1 µg/mL. The “Detection of HNP1 in lipoprotein fractions” value in series [5] (FPLC fractions, dot blot) was “only detected in VLDL and LDL fractions but not in HDL fractions”. For the same substance, the “Apolipoproteins in HNP1-positive fractions” value in series [5] (antibodies to ApoA1, ApoB, ApoC3) was “ApoB and ApoC3 were detected but not ApoA1”. Besides, the “Plasma cholesterol levels after repeated treatment” value with Apoe−/− mice (vs baseline, PBS not different from baseline) is on record as “lowered plasma cholesterol levels below baseline levels”. In the series with Apoe−/− mice, the “Plasma triglyceride levels and blood leukocyte counts after repeated treatment” value was “not affected by HNP1 treatment”. In addition, the “Blood counts of leukocyte subpopulations” value in the series with Apoe−/− HNP1tg/tg mice [6] is given as “comparable between the groups”. Further, in the series on liver of Ldlr−/− mice, the “LDL uptake in the liver (portal vein perfusion), Ldlr−/−” value is recorded as “failed to stimulate LDL uptake in the liver”. Also, in [7], the “Number of lesional neutrophils” value was “The number of lesional neutrophils was not affected”. Besides, the “HNP1-assisted LDL clearance after LDLR silencing” value in the series with HepG2 cells (Ldlr siRNA 100 nM, 24 h, HepG2) was “silencing of LDLR abrogated HNP1-assisted LDL clearance”. Besides, in the series on HepG2 cells (human LDL 50 μg/ml, HNP1 1 μg/ml, 2 h, Oil Red O elution), the “LDL uptake by HepG2” value is reported as “strongly enhanced LDL uptake”. Besides, the “Interaction with Lp(a)” value in the series with Lp(a) is recorded as “shown to interact with Lp(a)”. The HDL-cholesterol result in the series on Apoe−/− HNP1tg/tg mice [8] (FPLC, pooled plasma of 10 animals per group) is reported as “HDL-cholesterol remained unaffected”. For the same substance, the Plasma triglyceride levels result in the series on Apoe−/− HNP1tg/tg mice [8] (high-fat diet 4 weeks, n=10) is on record as “triglyceride levels remained unaffected”.
